Experiment [1] has as its system A-375. Put plainly: Induction of apoptosis in human A375 cells assessed as late apoptotic cells at 1 uM after 36 hrs by annexinV-FITC/propidium iodide staining based flow cytometric analysis (reference value: 1.02%). In kind it is functional. For orientation: A flow cytometer gives signals particle by particle.
Experiment [2] deals with A-375. Put plainly: Antiproliferative activity against human A375 cells assessed as growth inhibition after 72 hrs by MTT assay. It counts as functional, cell-based. The conditions noted are these: Homo sapiens, A-375, 72 h; read-out: IC50. The method, boiled down: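 MTT viability assay. Cancer lines seeded at 3000–6000 cells/well and L02 at 7000 cells/well, cultured overnight, then exposed to a full dose range for 72 h. MTT (0.5 mg/mL) added for 4 h, supernatant removed, formazan dissolved in DMSO, absorbance read at 570 nm. IC50 taken as the mean of three independent experiments. Cells grown in DMEM + 10% FBS, 37 °C, 5% CO2.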

Experiment [3] has as its system A-375. The experiment is described as follows: Inhibition of PDK in human A375 cells assessed as reduction in phosphorylation of PDC E1alpha at ser293 residues at 2.5 to 5 uM after 24 hrs by Western blot analysis. It counts as cell-based. The conditions noted are these: dose 2.5-5 µM. Put shortly: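 A375 cells in 6-well plates, treated 24 h. Lysed 15 min and spun 12000 rpm at 4 °C for 15 min. Protein equalized by BCA and denatured in SDS buffer at 100 °C for 8 min. Run on SDS-PAGE, transferred to nitrocellulose, blocked in 5% milk 2 h, primary antibody overnight, HRP anti-rabbit IgG 2 h, ECL detection.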

Experiment [4] has as its system A-375. The experiment is described as follows: Induction of apoptosis in human A375 cells assessed as early apoptotic cells at 5 uM after 36 hrs by annexinV-FITC/propidium iodide staining based flow cytometric analysis (reference value: 3.2%). In kind it is functional.

pIC50: −log10 of the molar value. Calls of active or inactive are those of the source. The calls are words filed in the database; no cut-off is given here.

As usually defined, the pIC50 is −log10 of the IC50, conventionally taken in molar units.

As for `CC(C)(CO)c1ccc(Nc2ccc(C(=O)C(Cl)Cl)cc2[N+](=O)[O-])cc1`, the Activity in experiment [1] is on record as 7.43%; in experiment [4], 6.52%. The pIC50 in experiment [2] is 5.96. For the same compound, the inhibition entry in experiment [3] is “Active”.

Source of the values: ChEMBL document CHEMBL4732185, “Synthesis, biological evaluation and structure-activity relationship of novel dichloroacetophenones targeting pyruvate dehydrogenase kinases with potent anticancer activity” (Eur J Med Chem, 2021).
